DAX1 inh-1 = inhibits human nuclear receptor DAX1; 340,000 compounds, 0.99% hits; HEK293 Gal4-DAX1 luciferase reporter, luminescence; P51843; inhibition, % at 6.75 µM;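 active = inhibition above the mean over all tested compounds plus 3 SD, cut at about 4.2% in these data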;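 note: 0% = DAX1-transfected cells with DMSO and 100% = empty-vector control cells with DMSO; inhibition shows as a rise in luminescence from relieved DAX1 repression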
Target sequence (P51843 207-470 limits assumed): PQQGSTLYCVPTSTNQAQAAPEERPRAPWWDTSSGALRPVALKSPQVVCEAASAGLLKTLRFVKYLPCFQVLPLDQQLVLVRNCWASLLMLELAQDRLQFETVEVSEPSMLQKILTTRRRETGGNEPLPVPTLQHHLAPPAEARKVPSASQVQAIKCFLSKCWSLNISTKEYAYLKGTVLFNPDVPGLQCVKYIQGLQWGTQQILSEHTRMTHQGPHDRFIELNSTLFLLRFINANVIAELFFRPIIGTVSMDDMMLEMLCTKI
NR2E3 ag-1 = activates human NR2E3 receptor; Q9Y5X4; CHO-S Gal4-NCOR/VP16-NR2E3 two-hybrid, luciferase; inhibition of corepressor binding, % at 3.98 µM; 360,000 compounds, 0.35% hits;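 active = inhibition above the mean of all tested compounds plus 3 SD, cut at about 70% in these data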;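 note: 0% = DMSO with NR2E3 transfected cells and 100% = cells lacking NR2E3 construct; higher means lower luciferase signal from less NR2E3 corepressor binding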
SMARCA2 activ = increases SMARCA2 function in MMTV reporter cells; MG213 cells, MMTV-luciferase reporter, dexamethasone, overnight; activation, % at 9.1 µM; 370,000 compounds, 1% hits; AID 652017; in the data active = activation above about 7.8%;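 note: 0% = vehicle wells and 100% = reference activator wells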
DAX1 inh-2 = inhibitors of DAX1 repression of SF-1 activated StAR promoter; HEK293T StAR-luciferase reporter, SF-1/DAX-1 repression relief; inhibition, % at 6.8 µM; 370,000 compounds, 1.1% hits; AID 652010;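 active = inhibition above the mean over all tested compounds plus 3 SD, cut at about 3.6% in these data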;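 note: 0% = DAX-1 cells with DMSO and 100% = cells lacking DAX-1 with DMSO; higher inhibition means more luminescence from relief of DAX-1 repression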
NR2E3 ag-2 = activates human photoreceptor nuclear receptor NR2E3; Q9Y5X4; GST-NR2E3/biotin-RetCOR TR-FRET, 1536-well; inhibition of corepressor binding, % at 4.78 µM; 320,000 compounds, 0.12% hits; AID 2300;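 active = percent inhibition above the cutoff of mean plus 3 SD of all tested compounds, set per screening campaign, cut at about 20% in these data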;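 note: 0% = DMSO wells and 100% = biotin wells as full block of FRET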
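Material: NR2E3–RetCOR corepressor complex / Incubation: Compound–protein incubation for 5 h at 4 °C / Dosing: compound at 4.8 µM, single dose / Detection: time-resolved FRET / Benchmarks: high control biotin, low control 0.6% DMSO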
GASC-1 inh = blocks human GASC-1 demethylase activity; GST-JMJD2C(1-420) H3K9me3 demethylation, DELFIA europium; Q9H3R0; inhibition, % at 2.35 µM; 330,000 compounds, 0.069% hits;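 active = more than half of a compound's replicate wells show inhibition beyond 50%, single wells judged on their own value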;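 note: signal counts dimethyl H3K9 product captured on neutravidin plate; 0% = median of DMSO wells and 100% = 0.3 times that DMSO median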
Target sequence (Q9H3R0 1-420 limits assumed): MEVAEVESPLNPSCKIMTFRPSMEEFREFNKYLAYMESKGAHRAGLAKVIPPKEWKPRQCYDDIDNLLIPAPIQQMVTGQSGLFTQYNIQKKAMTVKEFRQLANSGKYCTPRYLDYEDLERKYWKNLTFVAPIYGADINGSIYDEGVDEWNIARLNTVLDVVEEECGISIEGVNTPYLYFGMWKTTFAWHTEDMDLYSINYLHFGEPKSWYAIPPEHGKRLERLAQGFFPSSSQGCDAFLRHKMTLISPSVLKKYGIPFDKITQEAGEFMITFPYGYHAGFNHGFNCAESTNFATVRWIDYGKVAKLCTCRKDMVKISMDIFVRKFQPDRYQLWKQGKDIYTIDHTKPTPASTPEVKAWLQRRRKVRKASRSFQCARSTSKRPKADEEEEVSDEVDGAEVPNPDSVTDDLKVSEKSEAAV
SMARCA2 act conf = confirmation of SMARCA2 (BRM) function activators; 3,500 compounds, 30% hits; MG213 cells, MMTV-luciferase with dexamethasone, luminescence, overnight; MG213 cells expressing E1A, Rb sequestered; DMSO wells 0%, reference activator 100%; shares compounds with SMARCA2 activ; activation, % at 9.1 µM;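 active = activation above its plate's cutoff, the mean activation of tested wells plus 3 SD, cut at about 7.9% in these data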
VP16 Luc act = GAL4-VP16 reporter activation counter-screen | 3,500 compounds, 41% hits | AID 686939 | HEK293 GAL4-VP16 pG5luc reporter, luciferase luminescence; scaled: DMSO wells 0%, SAHA wells 100% | shares compounds with SMARCA2 activ | activation, % at 9.1 µM;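 active = activation above the solvent-only control well mean plus 3 SD, averaged across control plates, cut at about 5.2% in these data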
* = called active by the depositor. The list is not random: actives were taken first. Their share in the collection is about 3.2%.

`O=C(CSc1nnc(-c2ccco2)n1Cc1ccco1)c1ccc([N+](=O)[O-])cc1` gave SMARCA2 activ -4 and DAX1 inh-2 0.
`CN(C)CCNc1cccc2sc3ccc(O)cc3c(=O)c12` gave NR2E3 ag-1 -8, SMARCA2 activ 16*, DAX1 inh-2 -4, SMARCA2 act conf 31* and VP16 Luc act 8.4*.
For O=c1c(-c2ccnn2-c2ccc(F)cc2)cnc2n1CCS2 the results were DAX1 inh-1 -1, NR2E3 ag-1 -4, SMARCA2 activ 2, DAX1 inh-2 1 and NR2E3 ag-2 -1.
For CCOC(=O)c1c(C)[nH]c(N=Nc2ccc(OC)cc2)c1C the results were DAX1 inh-1 4, NR2E3 ag-1 -152, SMARCA2 activ 9.3*, DAX1 inh-2 3, NR2E3 ag-2 2, GASC-1 inh 2, SMARCA2 act conf 4 and VP16 Luc act 7.7*.
`COc1ccc(NC(=O)N2CCNC(=O)C2CC(=O)Nc2ccc(F)cc2)cc1` (stereo not drawn) gave DAX1 inh-1 0, NR2E3 ag-1 1, SMARCA2 activ -2, DAX1 inh-2 1, NR2E3 ag-2 2 and GASC-1 inh 2.
For C=C(NC(=O)C(=C)NC(=O)c1csc(C2=NC3c4csc(n4)C4NC(=O)c5csc(n5)C([C@@](C)(O)C(C)O)NC(=O)C5CSC(=N5)/C(=C\C)NC(=O)C(C(C)O)NC(=O)c5csc(n5)[C@]3(CC2)NC(=O)C(C)NC(=O)C(=C)NC(=O)C(C)NC(=O)C(C(C)CC)NC2C=Cc3c(C(C)O)cc(nc3C2O)C(=O)OC4C)n1)C(N)=O (stereo partly drawn) the results were NR2E3 ag-2 0.
For Fc1ccc(F)c(Cn2ccc3ccc(-c4ccc5ccn(Cc6cc(F)ccc6F)c5c4)cc32)c1 the results were SMARCA2 activ -2 and DAX1 inh-2 -1.
`C/C(=N/NC(=O)c1ccccn1)c1c[nH]c2ccccc12` gave DAX1 inh-1 5.8*, NR2E3 ag-1 -132, SMARCA2 activ 16*, DAX1 inh-2 2, NR2E3 ag-2 -1, GASC-1 inh -2, SMARCA2 act conf 12* and VP16 Luc act 4.
For COc1cc(C(=O)NC2CCCCN(Cc3cccc(C(F)(F)F)c3)C2=O)cc(OC)c1OC (stereo not drawn) the results were SMARCA2 activ -1 and DAX1 inh-2 -1.
CN(C)Cc1cc(O)c(CN(C)C)cc1O was read as DAX1 inh-1 0, NR2E3 ag-1 -49, SMARCA2 activ 8.0*, DAX1 inh-2 0, NR2E3 ag-2 0, GASC-1 inh 3, SMARCA2 act conf 7 and VP16 Luc act 2.
C[C@H](CO)N1C[C@H](C)[C@@H](CN(C)C(=O)Nc2ccccc2F)Oc2ncc(Br)cc2C1=O was read as DAX1 inh-1 0, NR2E3 ag-1 -16, SMARCA2 activ 0 and DAX1 inh-2 -1.
Cc1cc(C(=O)Nc2cnc3ccccc3c2)ccc1[N+](=O)[O-] was read as DAX1 inh-1 3, NR2E3 ag-1 -19, SMARCA2 activ 9.3*, DAX1 inh-2 2, NR2E3 ag-2 4, GASC-1 inh 6, SMARCA2 act conf 5 and VP16 Luc act 8.5*.
COc1ccc2c(c1)CC/C(=C/c1ccco1)C2=O was read as DAX1 inh-1 2, NR2E3 ag-1 -86, SMARCA2 activ 20*, DAX1 inh-2 4.2*, NR2E3 ag-2 -1, GASC-1 inh 1, SMARCA2 act conf 4 and VP16 Luc act 12*.
`Cc1cc(Br)ccc1OCC(=O)NNC(=O)Cc1ccccc1` gave DAX1 inh-1 2, NR2E3 ag-1 -8, SMARCA2 activ 8.9*, DAX1 inh-2 0, NR2E3 ag-2 -2, GASC-1 inh 7, SMARCA2 act conf -1 and VP16 Luc act 1.
`Cc1ccc(OCc2nc(-c3ccccn3)no2)c(Br)c1` gave DAX1 inh-1 -2, NR2E3 ag-1 -133, SMARCA2 activ 3, DAX1 inh-2 3, NR2E3 ag-2 -3 and GASC-1 inh 4.
For CC(=O)c1ccc(NC(=O)c2cccs2)cc1 the results were DAX1 inh-1 1, NR2E3 ag-1 -95, SMARCA2 activ 12*, DAX1 inh-2 3, NR2E3 ag-2 4, GASC-1 inh -15, SMARCA2 act conf 10* and VP16 Luc act 10*.
Screening COc1ccc(/C=C/c2nc(S(=O)(=O)c3ccccc3)c(N(C)C)o2)cc1 returned DAX1 inh-1 0, NR2E3 ag-1 -9, SMARCA2 activ 9.6*, DAX1 inh-2 0, NR2E3 ag-2 -2, GASC-1 inh 0, SMARCA2 act conf -5 and VP16 Luc act -2.
CCOC(=O)NC(Nc1ccc(C)cn1)(C(F)(F)F)C(F)(F)F was read as DAX1 inh-1 1, NR2E3 ag-1 -24, SMARCA2 activ 0, DAX1 inh-2 -1, NR2E3 ag-2 2 and GASC-1 inh 3.
`c1ccc(-c2cc(NCCN3CCCCC3)c3ccccc3n2)cc1` gave DAX1 inh-1 1, NR2E3 ag-1 6, SMARCA2 activ 25*, DAX1 inh-2 0, NR2E3 ag-2 -1, GASC-1 inh 7, SMARCA2 act conf 78* and VP16 Luc act 0.
CCOc1ccc(-n2c(SCC(=O)Nc3ccc(Oc4ccccc4)cc3)nnc2-c2ccncc2)cc1 was read as SMARCA2 activ -3 and DAX1 inh-2 0.
For Cc1ccc(C(=O)c2cc(C)sc2NC(=O)CN2CCN(C(=O)c3ccco3)CC2)cc1 the results were DAX1 inh-1 0, NR2E3 ag-1 -1, SMARCA2 activ 8.8*, DAX1 inh-2 0, NR2E3 ag-2 0, GASC-1 inh -37, SMARCA2 act conf 0 and VP16 Luc act 0.
Screening C[C@H]1Cn2nnc(-c3ccccc3)c2Cn2c3ccccc3c(=O)n21 returned SMARCA2 activ 7 and DAX1 inh-2 -1.
Screening O=C(COc1cccc(C(F)(F)F)c1)Nc1cccnc1 returned DAX1 inh-1 0, NR2E3 ag-1 -31, SMARCA2 activ 8.4*, DAX1 inh-2 0, NR2E3 ag-2 5, GASC-1 inh -9, SMARCA2 act conf -1 and VP16 Luc act -1.
For CCCCn1c(N)c(N(CCOC)C(=O)CCN2C(=O)C3CC=CCC3C2=O)c(=O)[nH]c1=O (stereo not drawn) the results were DAX1 inh-1 -1, NR2E3 ag-1 -26, SMARCA2 activ -2 and DAX1 inh-2 -1.
`O=C(C1CCC1)N1CCc2cc(S(=O)(=O)NCc3ccco3)ccc21` gave DAX1 inh-1 0, NR2E3 ag-1 -2, SMARCA2 activ 1, DAX1 inh-2 0, NR2E3 ag-2 5 and GASC-1 inh 8.
For CCOC(=O)C1CCN(C(=O)Cn2cnc3sc(C)c(S(=O)(=O)N4CCCCC4)c3c2=O)CC1 the results were DAX1 inh-1 -1, NR2E3 ag-1 -4, SMARCA2 activ -2, DAX1 inh-2 0, NR2E3 ag-2 -1 and GASC-1 inh -4.
